The subject of assay [1] is Rattus norvegicus. Description: Inhibition of ovulation in 4 day cycling rat at 750 ug, sc administered through corn oil between 12 to 12:30 pm on proestrous stage. In kind it is functional. In a few lines:
(§1)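 Antiovulation test in 4-day cycling rats. A single sc injection of analogue in corn oil was given between 12 and 12:30 p.m. on proestrus. Controls received 0.3 mL of vehicle. Ova shed were counted on estrus.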

In assay [2] the target is T1, Gonadotropin-releasing hormone receptor (Rattus norvegicus) (UniProt P30969).
T1 sequence (whole entry): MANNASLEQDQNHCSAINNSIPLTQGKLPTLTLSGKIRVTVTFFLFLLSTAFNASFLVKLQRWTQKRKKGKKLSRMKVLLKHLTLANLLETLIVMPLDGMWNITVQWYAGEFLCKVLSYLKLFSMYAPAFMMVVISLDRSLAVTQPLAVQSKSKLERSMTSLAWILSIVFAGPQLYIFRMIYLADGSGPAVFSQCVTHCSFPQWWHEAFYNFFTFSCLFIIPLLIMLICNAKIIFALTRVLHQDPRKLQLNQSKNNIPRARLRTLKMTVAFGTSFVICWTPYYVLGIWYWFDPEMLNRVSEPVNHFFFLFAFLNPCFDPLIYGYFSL
Description: Agonist activity at LH-RH receptor in Sprague-Dawley rat pituitary gland assessed as change in luteinizing hormone release in medium at 100 ug/ml incubated for 4 hrs measured every hour for 4 hrs by RIA relative to vehicle-treated control. In a few lines: (§2)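 Pituitaries from 20-day-old female Sprague-Dawley rats, two per 1 mL lactated Ringer's, incubated 6 h total at 37 °C with shaking. Medium removed hourly for LH and FSH RIA and replaced with fresh medium. Analogue alone added at I3–I6. Values expressed as ng of standards LH-LER-1240-2 (0.60 NIH-LH-S1 unit/mg) and FSH 2.1 × NIH-FSH-S1 units/mg; change versus control with SEM and p.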

Assay [3] addresses T1, Gonadotropin-releasing hormone receptor (Rattus norvegicus). Description: Antagonist activity at LH-RH receptor in Sprague-Dawley rat pituitary gland assessed as change in 0.6 ng/mL LH-RH-induced luteinizing hormone release in medium at 10 ug/ml preincubated for 2 hrs followed by LH-RH addition at 5th and 6th hr 5 mins post drug addition and measured every hour for 4 hrs by RIA relative to vehicle-treated control. The method in brief: (§3)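 Two pituitaries from 20-day-old female Sprague-Dawley rats per 1 mL lactated Ringer's, incubated 6 h at 37 °C with shaking, medium collected and replaced hourly for LH/FSH RIA. Analogue added at I3, I4, I5 and I6; LH-RH added 5 min after the peptide at I5 and I6. Results given as Δ ng/mL against LH-LER-1240-2 and NIH-FSH-S1-based standards, with SEM and p.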

Assay [4] has the same target. Description: Antagonist activity at LH-RH receptor in Sprague-Dawley rat pituitary gland assessed as change in 0.6 ng/mL LH-RH-induced luteinizing hormone release in medium at 0.1 ug/ml preincubated for 2 hrs followed by LH-RH addition at 5th and 6th hr 5 mins post drug addition and measured every hour for 4 hrs by RIA relative to vehicle-treated control. The method in brief:
as §3

Assay [5] has the same target. Description: Antagonist activity at LH-RH receptor in Sprague-Dawley rat pituitary gland assessed as change in 0.6 ng/mL LH-RH-induced follicle-stimulating hormone release in medium at 10 ug/ml preincubated for 2 hrs followed by LH-RH addition at 5th and 6th hr 5 mins post drug addition and measured every hour for 4 hrs by RIA relative to vehicle-treated control. In a few lines:
as §3

For assay [6] the target is unchanged. Description: Antagonist activity at LH-RH receptor in Sprague-Dawley rat pituitary gland assessed as change in 0.6 ng/mL LH-RH-induced luteinizing hormone release in medium at 1 ug/ml preincubated for 2 hrs followed by LH-RH addition at 5th and 6th hr 5 mins post drug addition and measured every hour for 4 hrs by RIA relative to vehicle-treated control. In a few lines:
as §3

Assay [7] has the same target. Description: Antagonist activity at LH-RH receptor in Sprague-Dawley rat pituitary gland assessed as change in 0.6 ng/mL LH-RH-induced follicle-stimulating hormone release in medium at 1 ug/ml preincubated for 2 hrs followed by LH-RH addition at 5th and 6th hr 5 mins post drug addition and measured every hour for 4 hrs by RIA relative to vehicle-treated control. In a few lines:
as §3

The target is the same in assay [8]. Description: Antagonist activity at LH-RH receptor in Sprague-Dawley rat pituitary gland assessed as change in 0.6 ng/mL LH-RH-induced follicle-stimulating hormone release in medium at 0.1 ug/ml preincubated for 2 hrs followed by LH-RH addition at 5th and 6th hr 5 mins post drug addition and measured every hour for 4 hrs by RIA relative to vehicle-treated control. In a few lines: as §3

Assay [9] shares this target. Description: Agonist activity at LH-RH receptor in Sprague-Dawley rat pituitary gland assessed as change in follicle-stimulating hormone release in medium at 100 ug/ml incubated for 4 hrs measured every hour for 4 hrs by RIA relative to vehicle-treated control. In a few lines:
as §2

The subject of assay [10] is Rattus norvegicus. Description: Inhibition of ovulation in 4 day cycling rat at 1.5 mg, sc administered through corn oil between 12 to 12:30 pm on proestrous stage. The format is functional, organism-based. In a few lines:
as §1

The values below come from ChEMBL document CHEMBL3272147, “Nonapeptide ethylamide inhibitors of the luteinizing hormone-releasing hormone (LH-RH) having a D-alanyl residue in position 6 and variations at positions 2 and 3” (1977).

Calls of active or inactive are those of the source. The rule behind the calls is not given here.

Take `CCNC(=O)[C@@H]1CCCN1C(=O)[C@H](CCCNC(=N)N)NC(=O)[C@H](CC(C)C)NC(=O)[C@@H](C)NC(=O)[C@H](Cc1ccc(O)cc1)NC(=O)[C@H](CO)NC(=O)[C@H](CC(C)C)NC(=O)[C@H](Cc1c[nH]c2ccccc12)NC(=O)[C@@H]1CCC(=O)N1`: the inhibition entry in the assay on Rattus norvegicus [1] and with Rattus norvegicus [10] was “Active” throughout. Further, the Activity in [2] was 18 ng/mL; in assay [3], 36 ng/mL; in assay [4] it was 193 ng/mL; in assay [5], -1 ng/mL; in assay [6], 73 ng/mL; in [7], 3090 ng/mL. In addition, the Activity in assay [8] stood at 7370 ng/mL; in [9], 564 ng/mL.
